Assay results as given in ChEMBL document CHEMBL1122773 (1984).
≈ marks a conversion by molar mass, not a printed value.

Test system: Staphylococcus aureus
Experiment: In vitro antibacterial activity for minimum inhibition concentration (MIC) required to inhibit growth of Staphylococcus aureus
Type: functional
In short: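 Broth microdilution in brain/heart infusion broth, inoculated with a standardized suspension to a final 10^5 viable cells/mL. Incubation 20 h at 37 °C. MIC read as the lowest concentration preventing visible growth.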

| Compound | MIC [µg/mL] |
| --- | --- |
| CC[C@H]1CCN[C@@H](C(=O)N[C@@H]([C@H]2O[C@H](SC)[C@H](O)[C@@H](O)[C@H]2O)[C@H](C)Cl)C1 | 250 (≈ 608 µM) |
| CCc1ccc(C(=O)NC(C(C)Cl)C2OC(SC)C(O)C(O)C2O)nc1 (stereo not drawn) | 62.5 (≈ 154 µM) |
| CSC1OC(C(NC(=O)[C@H]2CCC[C@@H](C)N2)C(C)Cl)C(O)C(O)C1O (stereo partly drawn) | > 25 |
| CC[C@@H]1CCC[C@H](C(=O)NC(C(C)Cl)C2OC(SC)C(O)C(O)C2O)N1 (stereo partly drawn) | > 25 |
| CSC1OC(C(NC(=O)[C@@H]2CCC[C@H](C)N2)C(C)Cl)C(O)C(O)C1O (stereo partly drawn) | > 25 |
| CSC1OC(C(NC(=O)c2cc(C(C)(C)C)ccn2)C(C)Cl)C(O)C(O)C1O (stereo not drawn) | > 100 |
| CC[C@H]1CCN(CCO)[C@@H](C(=O)NC(C(C)Cl)C2OC(SC)C(O)C(O)C2O)C1 (stereo partly drawn) | > 160 |
| CSC1OC(C(NC(=O)c2cccnc2)C(C)Cl)C(O)C(O)C1O (stereo not drawn) | > 100 |
| CSC1OC(C(NC(=O)[C@H]2CCCCN2C)C(C)Cl)C(O)C(O)C1O (stereo partly drawn) | > 100 |
| CCC[C@H]1CCN[C@@H](C(=O)NC(C(C)Cl)C2OC(SC)C(O)C(O)C2O)C1 (stereo partly drawn) | > 25 |
| CCCCCCCCc1ccnc(C(=O)NC(C(C)Cl)C2OC(SC)C(O)C(O)C2O)c1 (stereo not drawn) | > 10 |
| CSC1OC(C(NC(=O)[C@H]2CC3CCN2CC3)C(C)Cl)C(O)C(O)C1O (stereo partly drawn) | 50 (≈ 122 µM) |
| CS[C@H]1O[C@H](C(NC(=O)C2CCNCC2)C(C)Cl)[C@H](O)[C@H](O)[C@H]1O (stereo partly drawn) | > 80 |
| CSC1OC(C(NC(=O)c2ncccc2C)C(C)Cl)C(O)C(O)C1O (stereo not drawn) | > 100 |
| CSC1OC(C(NC(=O)c2ccccn2)C(C)Cl)C(O)C(O)C1O (stereo not drawn) | 62.5 (≈ 166 µM) |
| CSC1OC(C(NC(=O)c2ccncc2)C(C)Cl)C(O)C(O)C1O (stereo not drawn) | > 1000 |

| Compound | MIC [µg/mL] |
| --- | --- |
| CSC1OC(C(NC(=O)[C@H]2C[C@@H](C(C)(C)C)CCN2)C(C)Cl)C(O)C(O)C1O (stereo partly drawn) | > 25 |
| CSC1OC(C(NC(=O)[C@H]2CCCNC2)C(C)Cl)C(O)C(O)C1O (stereo partly drawn) | > 80 |
| CCCC[C@H]1CCN[C@@H](C(=O)NC(C(C)Cl)C2OC(SC)C(O)C(O)C2O)C1 (stereo partly drawn) | 31.2 (≈ 71.1 µM) |
| CSC1OC(C(NC(=O)[C@@H]2CC3CCN2CC3)C(C)Cl)C(O)C(O)C1O (stereo partly drawn) | > 100 |
| CCCCCCc1ccnc(C(=O)NC(C(C)Cl)C2OC(SC)C(O)C(O)C2O)c1 (stereo not drawn) | 50 (≈ 108 µM) |
| CSC1OC(C(NC(=O)[C@@H]2CCCNC2)C(C)Cl)C(O)C(O)C1O (stereo partly drawn) | > 80 |
| CSC1OC(C(NC(=O)c2cccc(C)n2)C(C)Cl)C(O)C(O)C1O (stereo not drawn) | > 25 |
| CSC1OC(C(NC(=O)[C@H]2CCCCN2)C(C)Cl)C(O)C(O)C1O (stereo partly drawn) | 25 (≈ 65.3 µM) |
| CSC1OC(C(NC(=O)[C@H]2CCCCCN2)C(C)Cl)C(O)C(O)C1O (stereo partly drawn) | > 100 |
| CCc1ccnc(C(=O)NC(C(C)Cl)C2OC(SC)C(O)C(O)C2O)c1 (stereo not drawn) | 1000 (≈ 2470 µM) |
| CC[C@H]1CCC[C@@H](C(=O)NC(C(C)Cl)C2OC(SC)C(O)C(O)C2O)N1 (stereo partly drawn) | > 25 |
| CC[C@H]1CCN(C)[C@@H](C(=O)NC(C(C)Cl)C2OC(SC)C(O)C(O)C2O)C1 (stereo partly drawn) | > 100 |
| CCCc1ccnc(C(=O)NC(C(C)Cl)C2OC(SC)C(O)C(O)C2O)c1 (stereo not drawn) | > 100 |
| CCc1cccc(C(=O)NC(C(C)Cl)C2OC(SC)C(O)C(O)C2O)n1 (stereo not drawn) | > 25 |
| CSC1OC(C(NC(=O)[C@@H]2NCCC[C@@H]2C)C(C)Cl)C(O)C(O)C1O (stereo partly drawn) | 25 (≈ 63 µM) |

Other lines, results leading:

| MIC [µg/mL] | Compound |
| --- | --- |
| 2 (≈ 4.87 µM) | CC[C@H]1CC[C@@H](C(=O)NC(C(C)Cl)C2OC(SC)C(O)C(O)C2O)NC1 (stereo partly drawn) |
| 25 (≈ 70.5 µM) | CSC1OC(C(NC(=O)[C@@H]2CCN2)C(C)Cl)C(O)C(O)C1O (stereo partly drawn) |
| 0.5 (≈ 1.07 µM) | CCCCCC[C@H]1CCN[C@@H](C(=O)NC(C(C)Cl)C2OC(SC)C(O)C(O)C2O)C1 (stereo partly drawn) |
| 0.5 (≈ 1.18 µM) | CCC[C@@H]1CCN[C@H](C(=O)NC(C(C)Cl)C2OC(SC)C(O)C(O)C2O)C1 (stereo partly drawn) |
| 0.03 (≈ 0.0642 µM) | CCCCCC[C@@H]1CCN[C@H](C(=O)NC(C(C)Cl)C2OC(SC)C(O)C(O)C2O)C1 (stereo partly drawn) |
| 3.9 (≈ 9.83 µM) | CSC1OC(C(NC(=O)[C@@H]2CCCCN2C)C(C)Cl)C(O)C(O)C1O (stereo partly drawn) |
| 0.16 (≈ 0.331 µM) | CCCC[C@@H]1CCN(CCO)[C@H](C(=O)NC(C(C)Cl)C2OC(SC)C(O)C(O)C2O)C1 (stereo partly drawn) |
| 3.9 (≈ 10.2 µM) | CSC1OC(C(NC(=O)[C@@H]2CCCCN2)C(C)Cl)C(O)C(O)C1O (stereo partly drawn) |
| 2.5 (≈ 6.08 µM) | CC[C@@H]1CC[C@H](C(=O)NC(C(C)Cl)C2OC(SC)C(O)C(O)C2O)NC1 (stereo partly drawn) |
| 2.5 (≈ 5.49 µM) | CC[C@@H]1CCN(CCO)[C@H](C(=O)NC(C(C)Cl)C2OC(SC)C(O)C(O)C2O)C1 (stereo partly drawn) |
| 12.5 (≈ 31.5 µM) | CSC1OC(C(NC(=O)[C@H]2NCCCC2C)C(C)Cl)C(O)C(O)C1O (stereo partly drawn) |
| 1.56 (≈ 3.93 µM) | CSC1OC(C(NC(=O)[C@@H]2CCCCCN2)C(C)Cl)C(O)C(O)C1O (stereo partly drawn) |
| 0.3 (≈ 0.624 µM) | CCCCCC[C@@H]1CCN(C)[C@H](C(=O)NC(C(C)Cl)C2OC(SC)C(O)C(O)C2O)C1 (stereo partly drawn) |
| 0.06 (≈ 0.137 µM) | CCCC[C@@H]1CCN[C@H](C(=O)NC(C(C)Cl)C2OC(SC)C(O)C(O)C2O)C1 (stereo partly drawn) |
| 0.2 (≈ 0.471 µM) | CC[C@@H]1CCN(C)[C@H](C(=O)NC(C(C)Cl)C2OC(SC)C(O)C(O)C2O)C1 (stereo partly drawn) |
| 0.3 (≈ 0.606 µM) | CCCCCCCC[C@@H]1CCN[C@H](C(=O)NC(C(C)Cl)C2OC(SC)C(O)C(O)C2O)C1 (stereo partly drawn) |
| 2 (≈ 4.56 µM) | CSC1OC(C(NC(=O)[C@@H]2C[C@H](C(C)(C)C)CCN2)C(C)Cl)C(O)C(O)C1O (stereo partly drawn) |
